# Data: ChEMBL document CHEMBL4689842, “EUbOPEN Chemogenomics Library wave 1” (2021)
# Test system: U2OS
# Test: Multiplex assay against U2OS
# Type: toxicity, cell-based
# Details: human
# Summary of the method: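 Hoechst33342, BioTracker Green Microtubule Cytoskeleton Dye, MitoTracker Red and Annexin V Alexa Fluor 680 were added to live cells at seeding, and imaging on a CQ1 microscope at 37°C and 5% CO2 followed compound addition. Gating by CellPathfinder machine learning separated cells into Hoechst high-intensity objects or normal cells, then normal cells into healthy, pyknosed or fragmented nuclei, then pyknosed cells into mitotic or apoptotic. Per cents of healthy-nucleus cells are reported for the tubulin, mitochondrial-mass and membrane-permeability phenotypes.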
# [1] = 12 h, 1 µM, compound concentration 1 uM, replicate 1
# [2] = 12 h, 1 µM, compound concentration 1 uM, replicate 2
# [3] = 12 h, 10 µM, compound concentration 10 uM, replicate 1
# [4] = 12 h, 10 µM, compound concentration 10 uM, replicate 2
# [5] = 24 h, 1 µM, compound concentration 1 uM, replicate 1
# [6] = 24 h, 1 µM, compound concentration 1 uM, replicate 2
# [7] = 24 h, 10 µM, compound concentration 10 uM, replicate 1
# [8] = 24 h, 10 µM, compound concentration 10 uM, replicate 2
# [9] = 48 h, 1 µM, compound concentration 1 uM, replicate 1
# [10] = 48 h, 1 µM, compound concentration 1 uM, replicate 2
# [11] = 48 h, 10 µM, compound concentration 10 uM, replicate 1
# [12] = 48 h, 10 µM, compound concentration 10 uM, replicate 2
smiles,measurement,setting,value
COC(=N)c1nc2ccc3ncnc(Nc4ccc(OC)cc4F)c3c2s1,Population Apoptotic (%),[1],36%
same,Population Fragmented Nuclei (%),[1],9%
same,Population Healthy Nuclei (%),[1],78%
same,Population Hoechst High Intensity Objects (%),[1],8%
same,Population Membrane Permeable-Phenotype (%),[1],17%
same,Population Mitochondria Different-Phenotype (%),[1],25%
same,Population Mitotic Cells (%),[1],63%
same,Population Normal (%),[1],91%
same,Population Pyknosed Nuclei (%),[1],12%
same,Population Tubulin-Different-Phenotype (%),[1],27%
same,Total Cell Count,[1],162
same,Population Apoptotic (%),[2],23%
same,Population Fragmented Nuclei (%),[2],10%
same,Population Healthy Nuclei (%),[2],75%
same,Population Hoechst High Intensity Objects (%),[2],6%
same,Population Membrane Permeable-Phenotype (%),[2],16%
same,Population Mitochondria Different-Phenotype (%),[2],30%
same,Population Mitotic Cells (%),[2],76%
same,Population Normal (%),[2],93%
same,Population Pyknosed Nuclei (%),[2],13%
same,Population Tubulin-Different-Phenotype (%),[2],33%
same,Total Cell Count,[2],110
same,Population Apoptotic (%),[3],37%
same,Population Fragmented Nuclei (%),[3],2%
same,Population Healthy Nuclei (%),[3],92%
same,Population Hoechst High Intensity Objects (%),[3],1%
same,Population Membrane Permeable-Phenotype (%),[3],10%
same,Population Mitochondria Different-Phenotype (%),[3],19%
same,Population Mitotic Cells (%),[3],62%
same,Population Normal (%),[3],98%
same,Population Pyknosed Nuclei (%),[3],5%
same,Population Tubulin-Different-Phenotype (%),[3],25%
same,Total Cell Count,[3],190
same,Population Fragmented Nuclei (%),[4],13%
same,Population Healthy Nuclei (%),[4],77%
same,Population Hoechst High Intensity Objects (%),[4],13%
same,Population Membrane Permeable-Phenotype (%),[4],8%
same,Population Mitochondria Different-Phenotype (%),[4],24%
same,Population Normal (%),[4],86%
same,Population Pyknosed Nuclei (%),[4],8%
same,Population Tubulin-Different-Phenotype (%),[4],32%
same,Total Cell Count,[4],179
same,Population Apoptotic (%),[5],28%
same,Population Fragmented Nuclei (%),[5],5%
same,Population Healthy Nuclei (%),[5],82%
same,Population Hoechst High Intensity Objects (%),[5],5%
same,Population Membrane Permeable-Phenotype (%),[5],17%
same,Population Mitochondria Different-Phenotype (%),[5],22%
same,Population Mitotic Cells (%),[5],71%
same,Population Normal (%),[5],94%
same,Population Pyknosed Nuclei (%),[5],12%
same,Population Tubulin-Different-Phenotype (%),[5],44%
same,Total Cell Count,[5],219
same,Population Apoptotic (%),[6],44%
same,Population Fragmented Nuclei (%),[6],9%
same,Population Hoechst High Intensity Objects (%),[6],8%
same,Population Membrane Permeable-Phenotype (%),[6],12%
same,Population Mitochondria Different-Phenotype (%),[6],27%
same,Population Mitotic Cells (%),[6],55%
same,Population Normal (%),[6],91%
same,Population Pyknosed Nuclei (%),[6],7%
same,Population Tubulin-Different-Phenotype (%),[6],39%
same,Total Cell Count,[6],118
same,Population Fragmented Nuclei (%),[7],1%
same,Population Healthy Nuclei (%),[7],96%
same,Population Hoechst High Intensity Objects (%),[7],1%
same,Population Membrane Permeable-Phenotype (%),[7],7%
same,Population Mitochondria Different-Phenotype (%),[7],16%
same,Population Normal (%),[7],98%
same,Population Pyknosed Nuclei (%),[7],1%
same,Population Tubulin-Different-Phenotype (%),[7],28%
same,Total Cell Count,[7],264
same,Population Apoptotic (%),[8],75%
same,Population Fragmented Nuclei (%),[8],11%
same,Population Healthy Nuclei (%),[8],85%
same,Population Hoechst High Intensity Objects (%),[8],7%
same,Population Membrane Permeable-Phenotype (%),[8],10%
same,Population Mitochondria Different-Phenotype (%),[8],34%
same,Population Mitotic Cells (%),[8],25%
same,Population Normal (%),[8],92%
same,Population Pyknosed Nuclei (%),[8],3%
same,Population Tubulin-Different-Phenotype (%),[8],32%
same,Total Cell Count,[8],222
CN1C2CCC1CC(OC(c1ccc(F)cc1)c1ccc(F)cc1)C2.Cl (stereo not drawn),Population Apoptotic (%),[1],45%
same,Population Fragmented Nuclei (%),[1],8%
same,Population Healthy Nuclei (%),[1],80%
same,Population Hoechst High Intensity Objects (%),[1],4%
same,Population Membrane Permeable-Phenotype (%),[1],2%
same,Population Mitochondria Different-Phenotype (%),[1],11%
same,Population Mitotic Cells (%),[1],54%
same,Population Normal (%),[1],95%
same,Population Pyknosed Nuclei (%),[1],10%
same,Total Cell Count,[1],223
same,Population Apoptotic (%),[2],100%
same,Population Fragmented Nuclei (%),[2],5%
same,Population Healthy Nuclei (%),[2],92%
same,Population Hoechst High Intensity Objects (%),[2],2%
same,Population Membrane Permeable-Phenotype (%),[2],3%
same,Population Mitochondria Different-Phenotype (%),[2],4%
same,Population Mitotic Cells (%),[2],0%
same,Population Normal (%),[2],97%
same,Population Pyknosed Nuclei (%),[2],1%
same,Population Tubulin-Different-Phenotype (%),[2],8%
same,Total Cell Count,[2],69
same,Population Apoptotic (%),[3],56%
same,Population Fragmented Nuclei (%),[3],15%
same,Population Healthy Nuclei (%),[3],68%
same,Population Hoechst High Intensity Objects (%),[3],4%
same,Population Membrane Permeable-Phenotype (%),[3],4%
same,Population Mitochondria Different-Phenotype (%),[3],81%
same,Population Mitotic Cells (%),[3],43%
same,Population Normal (%),[3],95%
same,Population Pyknosed Nuclei (%),[3],15%
same,Population Tubulin-Different-Phenotype (%),[3],54%
same,Total Cell Count,[3],151
same,Population Apoptotic (%),[4],80%
same,Population Fragmented Nuclei (%),[4],8%
same,Population Healthy Nuclei (%),[4],78%
same,Population Hoechst High Intensity Objects (%),[4],6%
same,Population Membrane Permeable-Phenotype (%),[4],10%
same,Population Mitochondria Different-Phenotype (%),[4],89%
same,Population Mitotic Cells (%),[4],20%
same,Population Normal (%),[4],93%
same,Population Pyknosed Nuclei (%),[4],13%
same,Population Tubulin-Different-Phenotype (%),[4],49%
same,Total Cell Count,[4],78
same,Population Apoptotic (%),[5],50%
same,Population Fragmented Nuclei (%),[5],7%
same,Population Healthy Nuclei (%),[5],84%
same,Population Hoechst High Intensity Objects (%),[5],3%
same,Population Membrane Permeable-Phenotype (%),[5],1%
same,Population Mitochondria Different-Phenotype (%),[5],6%
same,Population Mitotic Cells (%),[5],50%
same,Population Normal (%),[5],96%
same,Population Pyknosed Nuclei (%),[5],7%
same,Population Tubulin-Different-Phenotype (%),[5],3%
same,Total Cell Count,[5],305
same,Population Apoptotic (%),[6],20%
same,Population Fragmented Nuclei (%),[6],3%
same,Population Healthy Nuclei (%),[6],90%
same,Population Hoechst High Intensity Objects (%),[6],2%
same,Population Membrane Permeable-Phenotype (%),[6],4%
same,Population Mitochondria Different-Phenotype (%),[6],4%
same,Population Mitotic Cells (%),[6],80%
same,Population Normal (%),[6],97%
same,Population Pyknosed Nuclei (%),[6],6%
same,Population Tubulin-Different-Phenotype (%),[6],8%
same,Total Cell Count,[6],82
same,Population Apoptotic (%),[7],62%
same,Population Fragmented Nuclei (%),[7],15%
same,Population Healthy Nuclei (%),[7],65%
same,Population Hoechst High Intensity Objects (%),[7],7%
same,Population Membrane Permeable-Phenotype (%),[7],0%
same,Population Mitochondria Different-Phenotype (%),[7],71%
same,Population Mitotic Cells (%),[7],37%
same,Population Normal (%),[7],92%
same,Population Tubulin-Different-Phenotype (%),[7],30%
same,Total Cell Count,[7],196
same,Population Apoptotic (%),[8],80%
same,Population Fragmented Nuclei (%),[8],16%
same,Population Healthy Nuclei (%),[8],64%
same,Population Hoechst High Intensity Objects (%),[8],3%
same,Population Membrane Permeable-Phenotype (%),[8],6%
same,Population Mitochondria Different-Phenotype (%),[8],78%
same,Population Mitotic Cells (%),[8],20%
same,Population Normal (%),[8],96%
same,Population Pyknosed Nuclei (%),[8],19%
same,Population Tubulin-Different-Phenotype (%),[8],25%
same,Total Cell Count,[8],107
same,Population Apoptotic (%),[9],33%
same,Population Fragmented Nuclei (%),[9],6%
same,Population Healthy Nuclei (%),[9],87%
same,Population Hoechst High Intensity Objects (%),[9],1%
same,Population Membrane Permeable-Phenotype (%),[9],2%
same,Population Mitochondria Different-Phenotype (%),[9],6%
same,Population Mitotic Cells (%),[9],66%
same,Population Normal (%),[9],98%
same,Population Pyknosed Nuclei (%),[9],6%
same,Population Tubulin-Different-Phenotype (%),[9],5%
same,Total Cell Count,[9],477
same,Population Apoptotic (%),[10],0%
same,Population Fragmented Nuclei (%),[10],1%
same,Population Healthy Nuclei (%),[10],97%
same,Population Hoechst High Intensity Objects (%),[10],2%
same,Population Membrane Permeable-Phenotype (%),[10],5%
same,Population Mitochondria Different-Phenotype (%),[10],16%
same,Population Mitotic Cells (%),[10],100%
same,Population Normal (%),[10],97%
same,Population Pyknosed Nuclei (%),[10],0%
same,Population Tubulin-Different-Phenotype (%),[10],7%
same,Total Cell Count,[10],119
same,Population Apoptotic (%),[11],64%
same,Population Fragmented Nuclei (%),[11],20%
same,Population Healthy Nuclei (%),[11],63%
same,Population Hoechst High Intensity Objects (%),[11],5%
same,Population Membrane Permeable-Phenotype (%),[11],1%
same,Population Mitochondria Different-Phenotype (%),[11],44%
same,Population Mitotic Cells (%),[11],35%
same,Population Normal (%),[11],94%
same,Population Pyknosed Nuclei (%),[11],15%
same,Population Tubulin-Different-Phenotype (%),[11],17%
same,Total Cell Count,[11],249
same,Population Apoptotic (%),[12],77%
same,Population Fragmented Nuclei (%),[12],16%
same,Population Healthy Nuclei (%),[12],75%
same,Population Hoechst High Intensity Objects (%),[12],6%
same,Population Membrane Permeable-Phenotype (%),[12],18%
same,Population Mitochondria Different-Phenotype (%),[12],56%
same,Population Mitotic Cells (%),[12],22%
same,Population Normal (%),[12],93%
same,Population Pyknosed Nuclei (%),[12],7%
same,Population Tubulin-Different-Phenotype (%),[12],27%
same,Total Cell Count,[12],127
